Measurements from publication PMC4576993 (Leukemia, 2011).
Where “and” joins values, the source holds several entries; their conditions need not be identical. Equal entries are not always repeated. Entries after “also recorded” stand apart in the source; their conditions may differ.

What was measured:
[1] = Plasma vosaroxin pharmacokinetics in patients; format: in vivo, human; conditions: for half-life: T1/2, mean
[2] = system: relapsed or refractory leukemia; experiment: Clinical response; format: in vivo, human
Procedure, shortened: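 Dosing was a ~10 min IV infusion, either weekly (days 1, 8, 15; 18–90 mg/m2) or twice weekly (days 1, 4, 8, 11; 9–50 mg/m2), in 28-day cycles, up to 4(+2) cycles. Marrow aspirate or biopsy and peripheral blood were taken at each cycle end (~day 28). Response followed IWG criteria: MLFS was marrow blasts <5%; CR added no circulating blasts, no extramedullary disease, neutrophils >1×10^9/l and platelets ≥100×109/l; CRp was CR with incomplete platelet recovery.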

[3] = system: p53; conditions: cited from earlier work

CN[C@H]1CN(c2ccc3c(=O)c(C(=O)O)cn(-c4nccs4)c3n2)C[C@@H]1OC [vosaroxin, (+)-1,4-dihydro-7-(trans-3-methoxy-4-methylamino-1-pyrrolidinyl)-4-oxo-1-(2-thiazolyl)-1,8-naphthyridine-3-carboxylic acid]
Differences in clearance based on age, sex, body weight or body surface area ([1]; age overall and <65 versus ≥65 years): No significant differences in clearance | Average total body clearance ([1]; all patients): 2 l/h/m^2 | Induction or inhibition of vosaroxin metabolism after repeated doses ([1]; clearance compared weekly vs days 1, 4, 8 and 11): No induction or inhibition of vosaroxin metabolism was evident | Plasma exposure (AUC) versus dose ([1]; dose range 9–90 mg/m^2): dose proportional; also recorded: increased proportionally with an increase in dose | AUC(0-t) ([1]; human, plasma, intravenous, 72 mg/m2): 32500 ng·h/mL | AUC(0-inf) ([1]; human, plasma, intravenous, 72 mg/m2, AUCinf, mean, weekly, Day 1, 72 mg/m^2, N 11, cycle 1): 39400 ng·h/mL | clearance ([1]; human, plasma, intravenous, 72 mg/m2, CL, mean, weekly, Day 1, 72 mg/m^2, N 11, cycle 1): 69.3 mL/min | MRT ([1]; human, plasma, intravenous, 72 mg/m2, MRT, mean, weekly, Day 1, 72 mg/m^2, N 11, cycle 1): 33.9 h | Vd ([1]; human, plasma, intravenous, 72 mg/m2, Vss, mean, weekly, Day 1, 72 mg/m^2, N 11, cycle 1): 130 L | Cmax ([1]; human, plasma, intravenous, 72 mg/m^2): 1920 ng/mL | AUC(0-inf) ([1]; human, plasma, intravenous, AUCinf, mean, twice weekly, Day 1, 9–50 mg/m^2, N 31, cycle 1): 14200 ng·h/mL | AUC(0-inf) ([1]; human, plasma, intravenous, AUCinf, mean, twice weekly, Day 8, 9–50 mg/m^2, N 29, cycle 1): 15600 ng·h/mL | AUC(0-inf) ([1]; human, plasma, intravenous, AUCinf, mean, twice weekly, Day 11, 9–50 mg/m^2, N 28, cycle 1): 16000 ng·h/mL | clearance ([1]; human, plasma, intravenous, Average total body clearance, all patients): 66.7 mL/min | clearance ([1]; human, plasma, intravenous, CL, mean, twice weekly, Day 1, 9–50 mg/m^2, N 31, cycle 1): 72.8 mL/min | clearance ([1]; human, plasma, intravenous, CL, mean, twice weekly, Day 8, 9–50 mg/m^2, N 29, cycle 1): 75.7 mL/min | clearance ([1]; human, plasma, intravenous, CL, mean, twice weekly, Day 11, 9–50 mg/m^2, N 28, cycle 1): 75.3 mL/min | clearance ([1]; human, plasma, intravenous, CL, mean, weekly, Day 1, 18–90 mg/m^2, N 41, cycle 1): 65.3 mL/min | MRT ([1]; human, plasma, intravenous, MRT, mean, twice weekly, Day 1, 9–50 mg/m^2, N 31, cycle 1): 33.9 h | MRT ([1]; human, plasma, intravenous, MRT, mean, twice weekly, Day 8, 9–50 mg/m^2, N 29, cycle 1): 28.6 h | MRT ([1]; human, plasma, intravenous, MRT, mean, twice weekly, Day 11, 9–50 mg/m^2, N 28, cycle 1): 30.8 h | half-life ([1]; human, plasma, intravenous, twice weekly, Day 1, 9–50 mg/m^2, N 31, cycle 1): 26.6 h | half-life ([1]; human, plasma, intravenous, twice weekly, Day 4, 9–50 mg/m^2, N 30, cycle 1): 28.2 h | Vd ([1]; human, plasma, intravenous, Vss, mean, twice weekly, Day 1, 9–50 mg/m^2, N 31, cycle 1): 142 L | Vd ([1]; human, plasma, intravenous, Vss, mean, twice weekly, Day 8, 9–50 mg/m^2, N 29, cycle 1): 126 L | Vd ([1]; human, plasma, intravenous, Vss, mean, twice weekly, Day 11, 9–50 mg/m^2, N 28, cycle 1): 136 L | Drug accumulation (AUC72 ratio) day 11/day 1 ([1]; twice-weekly schedule, repeated doses, n=28, P<0.05): 1.2 | Drug accumulation (AUC72 ratio) day 4/day 1 ([1]; twice-weekly schedule, repeated doses, n=29, P<0.05): 1.2 | Median time to morphologic leukemia-free state after first dose ([2]; 16 patients): 32.5 days | Time to morphologic leukemia-free state after first dose, range ([2]; 16 patients): 21–51 days | Patients with response of CR or CRp ([2]; 73 treated patients, both schedules): Five | Additional patients with morphologic leukemia-free state (beyond CR/CRp) ([2]; both schedules): 11 patients | Duration of CR/CRp responses, range ([2]; five responding patients): 1.7–19.2 months | Median duration of CR/CRp responses ([2]; five responding patients): 3.1 months | Patients achieving morphologic leukemia-free state ([2]; once weekly with ≥50 mg/m^2): 12 patients | Patients achieving morphologic leukemia-free state ([2]; twice weekly with ≥30 mg/m^2): 4 patients | Time plasma concentration >1 μmol/l in the other two patients with CR or CRp ([2]; weekly time above threshold): 10 h and 16 h | Dependence of activity on p53 [3]: independent of p53
